Reference: ChEMBL document CHEMBL1149797, “Synthesis and in vitro antibacterial activities of novel oxazolidinones” (Eur J Med Chem, 2008)
Converted amounts (≈) assume the structure as drawn.

Experiments:
Bacillus cereus = test: Antibacterial activity against Bacillus cereus ATCC 11778 by broth microdilution technique; assay type: functional
In short: (§1)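 Broth microdilution per CLSI (NCCLS) guidelines. Compounds were dissolved in DMSO with water added to give an 80% DMSO stock, then diluted 1:10 to working solutions in water or medium. They were tested at 0.125, 0.25, 0.5, 1, 2, 4, 8 and 16 (two-fold series) against the final inoculum. Each run included sterility controls and vehicle controls (plain medium; 4%, 2%, 1% DMSO). MIC was read as growth inhibition.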

Staphylococcus aureus [1] = test: Antibacterial activity against Staphylococcus aureus ATCC 25923 by broth microdilution technique; assay type: functional; in short: as §1
[2] = system: Staphylococcus epidermidis; test: Antibacterial activity against Staphylococcus epidermidis ATCC 155 by broth microdilution technique; assay type: functional; in short: as §1
Streptococcus pyogenes = test: Antibacterial activity against Streptococcus pyogenes ATCC 14289 by broth microdilution technique; assay type: functional; in short: as §1
Bacillus pumilus = test: Antibacterial activity against Bacillus pumilus ATCC 14884 by broth microdilution technique; assay type: functional; in short: as §1
Enterococcus faecalis [3] = test: Antibacterial activity against Enterococcus faecalis ATCC 35550 by broth microdilution technique; assay type: functional; in short: as §1
Streptococcus pneumoniae = test: Antibacterial activity against multidrug-resistant Streptococcus pneumoniae ATCC 700904 by broth microdilution technique; assay type: functional
In short: (§2)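 Broth microdilution per NCCLS/CLSI. Compounds dissolved in DMSO with water added to give an 80% DMSO stock. Stock diluted 1:10 in 4-8% DMSO in water or medium to make the working solution. Tested at […]. Sterility controls run with each set. Inoculum viability controls included plain medium and 4%, 2% and 1% DMSO vehicle. MIC taken as growth inhibition.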

Enterococcus faecalis [4] = test: Antibacterial activity against Enterococcus faecalis ATCC 14506 by broth microdilution technique; assay type: functional; in short: as §1
Staphylococcus aureus [5] = test: Antibacterial activity against linezolid-resistant Staphylococcus aureus NRS 119 with G 2576T mutation by broth microdilution technique; assay type: functional; in short: as §2
Enterococcus faecalis [6] = test: Antibacterial activity against multidrug-resistant Enterococcus faecalis ATCC 700802 by broth microdilution technique; assay type: functional; in short: as §2
Staphylococcus aureus [7] = test: Antibacterial activity against Staphylococcus aureus ATCC 29213 by broth microdilution technique; assay type: functional; in short: as §2
Staphylococcus aureus [8] = test: Antibacterial activity against methicillin-resistant Staphylococcus aureus ATCC 700699 by broth microdilution technique; assay type: functional; in short: as §2
Staphylococcus aureus [9] = test: Antibacterial activity against linezolid-resistant Staphylococcus aureus NRS 120 with G 2576T mutation by broth microdilution technique; assay type: functional; in short: as §2
Enterococcus faecium = test: Antibacterial activity against vancomycin-resistant Enterococcus faecium ATCC 700221 by broth microdilution technique; assay type: functional; in short: as §2
Staphylococcus aureus [10] = test: Antibacterial activity against Staphylococcus aureus ATCC 9144 by broth microdilution technique; assay type: functional; in short: as §2
Staphylococcus aureus [11] = test: Antibacterial activity against Staphylococcus aureus ATCC 14154 by broth microdilution technique; assay type: functional; in short: as §2
[12] = AUC in Sprague-Dawley rat at 10 mg/kg, iv; assay type: ADME, organism-based; design: dose 10 mg/kg, route intravenous; conditions: plasma
In short: (§3)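 Male Sprague-Dawley rats, 8-10 weeks old, fasted 18 h, with food returned 4 h post-dose and water free. The compound was given as a clear solution in PEG-400/cremophore/ethanol/propylene glycol/saline via the tail vein at 10 mg/kg. Retro-orbital blood went into heparinized tubes at intervals, and plasma was spun and analysed immediately by HPLC against spiked rat-plasma calibrators. Cmax, tmax, AUC0-∞ and t1/2 were derived.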

[13] = Cmax in Sprague-Dawley rat at 30 mg/kg, po; assay type: ADME, organism-based; design: dose 30 mg/kg, route oral; conditions: in vivo
In short: (§4)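 Male Sprague-Dawley rats, 8-10 weeks old, fasted 18 h, fed again 4 h after dosing, water ad libitum. Oral dose of 30 mg/kg as a homogeneous suspension in 0.5% w/v CMC in normal saline. Serial retro-orbital samples into heparinized tubes; plasma separated at ambient temperature and assayed at once by HPLC with calibrators in drug-free rat plasma. Cmax, tmax, AUC0-∞ and t1/2 calculated.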

[14] = Tmax in Sprague-Dawley rat at 10 mg/kg, iv; assay type: ADME, organism-based; design: dose 10 mg/kg, route intravenous; conditions: in vivo; in short: as §3
[15] = Bioavailability in Sprague-Dawley rat at 30 mg/kg, po; conditions: in vivo
[16] = Half life in Sprague-Dawley rat at 10 mg/kg, iv; assay type: ADME, organism-based; design: dose 10 mg/kg, route intravenous; conditions: in vivo
In short: as §3, with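 “The” for “Male Sprague-Dawley rats, 8-10 weeks old, fasted 18 h, with food returned 4 h post-dose and water free. The”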

[17] = Half life in Sprague-Dawley rat at 30 mg/kg, po; assay type: ADME, organism-based; design: dose 30 mg/kg, route oral; conditions: in vivo; in short: as §4
[18] = Tmax in Sprague-Dawley rat at 30 mg/kg, po; assay type: ADME, organism-based; design: dose 30 mg/kg, route oral; conditions: in vivo; in short: as §4
[19] = Cmax in Sprague-Dawley rat at 10 mg/kg, iv; assay type: ADME, organism-based; design: dose 10 mg/kg, route intravenous; conditions: in vivo; in short: as §3
[20] = AUC in Sprague-Dawley rat at 30 mg/kg, po; assay type: ADME, organism-based; design: dose 30 mg/kg, route oral; conditions: plasma; in short: as §4
[21] = Tmax in Sprague-Dawley rat at 25 mg/kg, po; assay type: ADME, organism-based; design: dose 25 mg/kg, route oral; conditions: in vivo

Row | Compound | MIC (Bacillus cereus) [µg/mL] | MIC (Staphylococcus aureus [1]) [µg/mL] | MIC [2] [µg/mL] | MIC (Streptococcus pyogenes) [µg/mL] | MIC (Bacillus pumilus) [µg/mL] | MIC (Enterococcus faecalis [3]) [µg/mL] | MIC (Streptococcus pneumoniae) [µg/mL] | MIC (Staphylococcus aureus [5]) [µg/mL] | MIC (Staphylococcus aureus [8]) [µg/mL] | MIC (Staphylococcus aureus [9]) [µg/mL] | MIC (Enterococcus faecium) [µg/mL] | MIC (Staphylococcus aureus [11]) [µg/mL] | also measured
1 | CC(=O)NC[C@H]1CN(c2ccc(N3CCN(C(=O)/C=C/c4ccc(CO)o4)CC3)c(F)c2)C(=O)O1 | 2 (≈ 4.11 µM) | 4 (≈ 8.22 µM) | 1 (≈ 2.06 µM) | 1 (≈ 2.06 µM) | 4 (≈ 8.22 µM) | 2 (≈ 4.11 µM) |  |  |  |  |  |  | 
2 | CC(=O)NC[C@H]1CN(c2ccc(N3CCN(C(=O)/C=C/c4ccc([N+](=O)[O-])s4)CC3)c(F)c2)C(=O)O1 | 1 (≈ 1.93 µM) | 0.25 (≈ 0.483 µM) | ≤ 0.12 | 0.12 (≈ 0.232 µM) | 0.5 (≈ 0.966 µM) | 0.5 (≈ 0.966 µM) | ≤ 0.125 | 4 (≈ 7.73 µM) | 0.25 (≈ 0.483 µM) | 4 (≈ 7.73 µM) | 0.5 (≈ 0.966 µM) | 0.25 (≈ 0.483 µM) | MIC (Enterococcus faecalis [4]): 0.25 µg/mL (≈ 0.483 µM); MIC (Enterococcus faecalis [6]): 0.5 µg/mL (≈ 0.966 µM); MIC (Staphylococcus aureus [7]): 0.25 µg/mL (≈ 0.483 µM); MIC (Staphylococcus aureus [10]): 0.25 µg/mL (≈ 0.483 µM)
3 | CC(=O)NC[C@H]1CN(c2ccc(N3CCN(C(=O)/C=C/c4ccoc4)CC3)c(F)c2)C(=O)O1 | 1 (≈ 2.19 µM) | 1 (≈ 2.19 µM) | 0.5 (≈ 1.1 µM) | 0.5 (≈ 1.1 µM) | 1 (≈ 2.19 µM) | 1 (≈ 2.19 µM) |  |  |  |  |  |  | 
4 | CC(=O)NC[C@H]1CN(c2ccc(N3CCN(C(=O)/C=C/c4c[nH]c5ccccc45)CC3)c(F)c2)C(=O)O1 | 0.25 (≈ 0.495 µM) | 2 (≈ 3.96 µM) | 1 (≈ 1.98 µM) | 0.12 (≈ 0.237 µM) | 0.5 (≈ 0.989 µM) | 0.5 (≈ 0.989 µM) |  |  |  |  |  |  | 
5 | CC(=O)NC[C@H]1CN(c2ccc(N3CCN(C(=O)/C=C/c4cccnc4)CC3)c(F)c2)C(=O)O1 | 1 (≈ 2.14 µM) | 1 (≈ 2.14 µM) | 0.5 (≈ 1.07 µM) | 0.5 (≈ 1.07 µM) | 1 (≈ 2.14 µM) | 2 (≈ 4.28 µM) |  |  |  |  |  |  | 
6 | CC(=O)NC[C@H]1CN(c2ccc(N3CCN(C(=O)/C=C/c4ccc(C(=O)O)o4)CC3)c(F)c2)C(=O)O1 | > 16 | > 16 | > 16 | > 16 | > 16 | > 16 |  |  |  |  |  |  | 
7 | CC(=O)NC[C@H]1CN(c2ccc(N3CCN(C(=O)/C=C/c4ccc(C=O)o4)CC3)c(F)c2)C(=O)O1 | 2 (≈ 4.13 µM) | 4 (≈ 8.26 µM) | 2 (≈ 4.13 µM) | 1 (≈ 2.06 µM) | 1 (≈ 2.06 µM) | 2 (≈ 4.13 µM) |  |  |  |  |  |  | 
8 | CC(=O)NC[C@H]1CN(c2ccc(N3CCN(C(=O)/C=C/c4ccc(C(=O)[O-])o4)CC3)c(F)c2)C(=O)O1.[Na+] | > 16 | > 16 | > 16 | > 16 | > 16 | > 16 |  |  |  |  |  |  | 
9 | CC(=O)NC[C@H]1CN(c2ccc([N+]3([O-])CCN(C(=O)/C=C/c4ccc([N+](=O)[O-])o4)CC3)c(F)c2)C(=O)O1 |  | 0.5 (≈ 0.966 µM) | 0.12 (≈ 0.232 µM) | 0.12 (≈ 0.232 µM) |  | 1 (≈ 1.93 µM) | 0.25 (≈ 0.483 µM) | 2 (≈ 3.86 µM) | 0.5 (≈ 0.966 µM) | 2 (≈ 3.86 µM) | 0.5 (≈ 0.966 µM) | 1 (≈ 1.93 µM) | AUC [12]: 1030 ng·h/mL; Cmax [13]: 1210 ng/mL; Tmax [14]: 0 h; MIC (Enterococcus faecalis [6]): 1 µg/mL (≈ 1.93 µM); bioavailability [15]: 60%; MIC (Staphylococcus aureus [7]): 1 µg/mL (≈ 1.93 µM); half-life [16]: 57 min; half-life [17]: 58.2 min; Tmax [18]: 10.2 min; Cmax [19]: 9180 ng/mL; AUC [20]: 1870 ng·h/mL
10 | CC(=O)NC[C@H]1CN(c2ccc(N3CCN(C(=O)CO)CC3)c(F)c2)C(=O)O1 [EPEREZOLID] | 2 (≈ 5.07 µM) | 2 (≈ 5.07 µM) | 2 (≈ 5.07 µM) | 0.5 (≈ 1.27 µM) | 1 (≈ 2.54 µM) | 2 (≈ 5.07 µM) | 0.5 (≈ 1.27 µM) | > 16 | 1 (≈ 2.54 µM) | > 16 | 1 (≈ 2.54 µM) | 1 (≈ 2.54 µM) | MIC (Enterococcus faecalis [4]): 1 µg/mL (≈ 2.54 µM); MIC (Enterococcus faecalis [6]): 1 µg/mL (≈ 2.54 µM); MIC (Staphylococcus aureus [7]): 2 µg/mL (≈ 5.07 µM); MIC (Staphylococcus aureus [10]): 2 µg/mL (≈ 5.07 µM)
11 | CC(=O)NC[C@H]1CN(c2ccc(N3CCOCC3)c(F)c2)C(=O)O1 [LINEZOLID] | 2 (≈ 5.93 µM) |  | 1 (≈ 2.96 µM) | 1 (≈ 2.96 µM) | 0.5 (≈ 1.48 µM) |  | 0.25 (≈ 0.741 µM) | > 16 | 1 (≈ 2.96 µM) | > 16 | 1 (≈ 2.96 µM) | 1 (≈ 2.96 µM) | Tmax [14]: 0 h; Tmax [21]: 18.6 min
